Assay results taken from ChEMBL document CHEMBL3271970, “Radiopharmaceuticals. 16. Halogenated dopamine analogs. Synthesis and radiolabeling of 6-iododopamine and tissue distribution studies in animals” (J Med Chem, 1976).

Assays:
Type in all cases: ADME, organism-based
Rattus norvegicus [1] = assay: Biodistribution in thyroid gland of rat assessed per organ at 3.6 x 10^-8 mol, iv measured after 30 mins; details: in vivo, 0.5 h
How it was run: (§1)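 [131I]-labelled tracer in water or saline, injected within 30 min of preparation. Rats given 3.6 × 10^-8 mol/rat iv, killed by ether overdose at each time point. Organs excised and radioactivity counted as % dose/organ, mean ± SD of four rats.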

Rattus norvegicus [2] = assay: Biodistribution in thyroid gland of rat assessed per organ at 3.6 x 10^-8 mol, iv measured after 60 mins; details: in vivo, 1 h; how it was run: as §1
Rattus norvegicus [3] = assay: Biodistribution in thyroid gland of rat assessed per organ at 3.6 x 10^-8 mol, iv measured after 2 hrs; details: in vivo; how it was run: as §1
Rattus norvegicus [4] = assay: Biodistribution in thyroid gland of rat assessed per organ at 3.6 x 10^-8 mol, iv measured after 4 hrs; details: in vivo; how it was run: as §1
Rattus norvegicus [5] = assay: Biodistribution in thyroid gland of rat assessed per organ at 3.6 x 10^-8 mol, iv measured after 24 hrs; details: in vivo; how it was run: as §1
Blood [6] = assay: Biodistribution in blood of rat at 3.6 x 10^-8 mol, iv measured after 5 mins; details: in vivo
How it was run: (§2)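 [131I]-6-iododopamine in water or saline, used within 30 min of preparation. Injected iv at 3.6 × 10^-8 mol/rat. Rats killed by ether overdose at 5 min to 24 h. Blood radioactivity expressed as % dose/g, mean ± SD of four rats.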

Blood [7] = assay: Biodistribution in blood of rat at 3.6 x 10^-8 mol, iv measured after 30 mins; details: in vivo, 0.5 h; how it was run: as §2
Blood [8] = assay: Biodistribution in blood of rat at 3.6 x 10^-8 mol, iv measured after 60 mins; details: in vivo, 1 h; how it was run: as §2
Blood [9] = assay: Biodistribution in blood of rat at 3.6 x 10^-8 mol, iv measured after 2 hrs; details: in vivo; how it was run: as §2
Blood [10] = assay: Biodistribution in blood of rat at 3.6 x 10^-8 mol, iv measured after 4 hrs; details: in vivo; how it was run: as §2
Blood [11] = assay: Biodistribution in blood of rat at 3.6 x 10^-8 mol, iv measured after 24 hrs; details: in vivo; how it was run: as §2
Mus musculus [12] = assay: Biodistribution in adrenal gland of mouse assessed per organ at 8 to 11 x 10^-8 mol, iv measured after 5 mins; details: in vivo
How it was run: (§3)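 [131I]- or [123I]-6-iododopamine in water or saline, used within 30 min of preparation. Injected iv at 8-11 × 10^-8 mol/mouse. Mice killed by ether overdose at 5-240 min; 3-10 mice per time point. Tissue radioactivity expressed as % dose/organ ± SD.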

Mus musculus [13] = assay: Biodistribution in adrenal gland of mouse assessed per organ at 8 to 11 x 10^-8 mol, iv measured after 15 mins; details: in vivo, 0.25 h; how it was run: as §3
Mus musculus [14] = assay: Biodistribution in adrenal gland of mouse assessed per organ at 8 to 11 x 10^-8 mol, iv measured after 30 mins; details: in vivo, 0.5 h; how it was run: as §3
Mus musculus [15] = assay: Biodistribution in adrenal gland of mouse assessed per organ at 8 to 11 x 10^-8 mol, iv measured after 60 mins; details: in vivo, 1 h; how it was run: as §3
Mus musculus [16] = assay: Biodistribution in adrenal gland of mouse assessed per organ at 8 to 11 x 10^-8 mol, iv measured after 120 mins; details: in vivo, 2 h; how it was run: as §3
Mus musculus [17] = assay: Biodistribution in adrenal gland of mouse assessed per organ at 8 to 11 x 10^-8 mol, iv measured after 240 mins; details: in vivo, 4 h; how it was run: as §3
Kidney [18] = assay: Biodistribution in kidney of mouse assessed per organ at 8 to 11 x 10^-8 mol, iv measured after 5 mins; details: in vivo; how it was run: as §3
Kidney [19] = assay: Biodistribution in kidney of mouse assessed per organ at 8 to 11 x 10^-8 mol, iv measured after 15 mins; details: in vivo, 0.25 h; how it was run: as §3
Kidney [20] = assay: Biodistribution in kidney of mouse assessed per organ at 8 to 11 x 10^-8 mol, iv measured after 30 mins; details: in vivo, 0.5 h; how it was run: as §3
Kidney [21] = assay: Biodistribution in kidney of mouse assessed per organ at 8 to 11 x 10^-8 mol, iv measured after 60 mins; details: in vivo, 1 h; how it was run: as §3
Kidney [22] = assay: Biodistribution in kidney of mouse assessed per organ at 8 to 11 x 10^-8 mol, iv measured after 120 mins; details: in vivo, 2 h; how it was run: as §3
Kidney [23] = assay: Biodistribution in kidney of mouse assessed per organ at 8 to 11 x 10^-8 mol, iv measured after 240 mins; details: in vivo, 4 h; how it was run: as §3
Liver [24] = assay: Biodistribution in liver of mouse assessed per organ at 8 to 11 x 10^-8 mol, iv measured after 5 mins; details: in vivo; how it was run: as §3
Liver [25] = assay: Biodistribution in liver of mouse assessed per organ at 8 to 11 x 10^-8 mol, iv measured after 15 mins; details: in vivo, 0.25 h; how it was run: as §3
Liver [26] = assay: Biodistribution in liver of mouse assessed per organ at 8 to 11 x 10^-8 mol, iv measured after 30 mins; details: in vivo, 0.5 h; how it was run: as §3
Liver [27] = assay: Biodistribution in liver of mouse assessed per organ at 8 to 11 x 10^-8 mol, iv measured after 60 mins; details: in vivo, 1 h; how it was run: as §3
Liver [28] = assay: Biodistribution in liver of mouse assessed per organ at 8 to 11 x 10^-8 mol, iv measured after 120 mins; details: in vivo, 2 h; how it was run: as §3
Liver [29] = assay: Biodistribution in liver of mouse assessed per organ at 8 to 11 x 10^-8 mol, iv measured after 240 mins; details: in vivo, 4 h; how it was run: as §3
Mus musculus [30] = assay: Biodistribution in thyroid gland of mouse assessed per organ at 8 to 11 x 10^-8 mol, iv measured after 5 mins; details: in vivo
How it was run: (§4)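 Tracer labelled with either 123I or 131I, in water or saline, used within 30 min of preparation. Mice dosed iv at 8-11 × 10^-8 mol/mouse and killed by ether overdose. Organs counted as % dose/organ ± SD, n = 3-10 mice per time point.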

Mus musculus [31] = assay: Biodistribution in thyroid gland of mouse assessed per organ at 8 to 11 x 10^-8 mol, iv measured after 15 mins; details: in vivo, 0.25 h; how it was run: as §4
Mus musculus [32] = assay: Biodistribution in thyroid gland of mouse assessed per organ at 8 to 11 x 10^-8 mol, iv measured after 30 mins; details: in vivo, 0.5 h; how it was run: as §4
Mus musculus [33] = assay: Biodistribution in thyroid gland of mouse assessed per organ at 8 to 11 x 10^-8 mol, iv measured after 60 mins; details: in vivo, 1 h; how it was run: as §4
Mus musculus [34] = assay: Biodistribution in thyroid gland of mouse assessed per organ at 8 to 11 x 10^-8 mol, iv measured after 120 mins; details: in vivo, 2 h; how it was run: as §4
Mus musculus [35] = assay: Biodistribution in thyroid gland of mouse assessed per organ at 8 to 11 x 10^-8 mol, iv measured after 240 mins; details: in vivo, 4 h; how it was run: as §4

Br.NCCc1cc(O)c(O)cc1[131I]
Drug uptake (Rattus norvegicus [1]): 0.062 %ID | Drug uptake (Rattus norvegicus [2]): 0.08 %ID | Drug uptake (Rattus norvegicus [3]): 0.183 %ID | Drug uptake (Rattus norvegicus [4]): 0.251 %ID | Drug uptake (Rattus norvegicus [5]): 0.65 %ID | Drug uptake (Blood [6]): 0.66 %ID | Drug uptake (Blood [7]): 0.48 %ID | Drug uptake (Blood [8]): 0.131 %ID | Drug uptake (Blood [9]): 0.052 %ID | Drug uptake (Blood [10]): 0.055 %ID | Drug uptake (Blood [11]): 0.0062 %ID | Drug uptake (Mus musculus [12]): 0.03 %ID | Drug uptake (Mus musculus [13]): 0.015 %ID | Drug uptake (Mus musculus [14]): 0.014 %ID | Drug uptake (Mus musculus [15]): 0.0087 %ID | Drug uptake (Mus musculus [16]): 0.02 %ID | Drug uptake (Mus musculus [17]): 0.012 %ID | Drug uptake (Kidney [18]): 8.03 %ID | Drug uptake (Kidney [19]): 3.44 %ID | Drug uptake (Kidney [20]): 1.69 %ID | Drug uptake (Kidney [21]): 1 %ID | Drug uptake (Kidney [22]): 0.78 %ID | Drug uptake (Kidney [23]): 0.79 %ID | Drug uptake (Liver [24]): 7.1 %ID | Drug uptake (Liver [25]): 3.64 %ID | Drug uptake (Liver [26]): 2.4 %ID | Drug uptake (Liver [27]): 1.04 %ID | Drug uptake (Liver [28]): 0.84 %ID | Drug uptake (Liver [29]): 0.94 %ID | Drug uptake (Mus musculus [30]): 0.094 %ID | Drug uptake (Mus musculus [31]): 0.067 %ID | Drug uptake (Mus musculus [32]): 0.084 %ID | Drug uptake (Mus musculus [33]): 0.066 %ID | Drug uptake (Mus musculus [34]): 0.176 %ID | Drug uptake (Mus musculus [35]): 0.158 %ID
